We go through 28 compounds from ChEMBL document CHEMBL1132312, “Conformationally constrained butyrophenones with mixed dopaminergic (D(2)) and serotoninergic (5-HT(2A), 5-HT(2C)) affinities: synthesis, pharmacology, 3D-QSAR, and molecular modeling of (aminoalkyl)benzo- and -thienocycloalkanones as putative atypical antipsychotics” (J Med Chem, 1999).

By Ki is commonly meant the dissociation constant of the complex between target and ligand, obtained from inhibition or displacement. The term ED50 denotes the dose that gives a 50% effect, or the effect in half of the subjects. A lower ED50 goes with greater potency. As a reminder, the pA2 is a measure of antagonist potency on a negative log scale.

Each structure is given as a SMILES string.

Test [1] has as its target T1, D(1A) dopamine receptor (Rattus norvegicus, UniProt P18901). Kind of test: In vitro ability to displace [3H]SCH-23390 binding from Dopamine 1 (D1) receptor in rat striatal membrane. The format is cell membranes.
Test [2] deals with Mus musculus. The experiment in a line: In vivo Antipsychotic activity was quantified by induction of catalepsy in mice. The format is functional. Put shortly:
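Male CD1 mice, 27 ± 3 g, 6-12 per group, tested 30 min after dosing. Forepaws placed on one horizontal wire, hindpaws on another 6 cm away and 2 cm lower. Holding the posture for more than 30 s scored as catalepsy. ED50 by Litchfield-Wilcoxon.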

For test [3], the system named is Mus musculus. Kind of test: In vivo Antipsychotic activity was quantified by inhibition of apomorphine-induced climbing(CL 95%) by mice. The format is functional. Put shortly:
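Male CD1 mice given test drug or vehicle, then 2 mg/kg apomorphine 30 min later. Housed singly in wire cylinders; 6 per dose, 12 controls. Climbing scored 0-2 every 10 min over 30 min. Scores at 20 and 30 min summed and averaged per group. ED50 from nonlinear curve fitting.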

Test [4] in a line: pA2 value was evaluated by measuring the inhibition of the 5-HT-induced contraction of rat aorta. The format is functional, tissue-based. The method, boiled down:
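Thoracic aorta rings, denuded, from male 250-350-g Sprague-Dawley rats. Isometric force recorded after 60 min equilibration under 2 g load, then sensitized with 10 µM 5-HT for 8 min.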

The target of test [5] is T2, 5-hydroxytryptamine receptor 2A (Rattus norvegicus, UniProt P14842). The experiment in a line: In vitro ability to displace [3H]ketanserin binding from 5-hydroxytryptamine 2A receptor in rat membrane.
The target of test [6] is T1, D(1A) dopamine receptor. The experiment in a line: In vitro ability to displace [3H]SCH-23390 binding from Dopamine receptor D1 in rat striatal membrane. The format is cell membranes. The method, boiled down: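 Striatal membranes from male Sprague-Dawley rats, washed in Tris-HCl with 5 mM EDTA. Resuspended at 1.00 mg wet weight/750 µL in 50 mM Tris-HCl pH 7.4 with 120 mM NaCl, 5 mM KCl, 2 mM CaCl2 and 1 mM MgCl2. [3H]SCH23390 competition in duplicate, 15 min at 37 °C, filtered. Nonspecific binding defined with 1 µM final SCH23390. Ki = IC50/(1 + D/Kd).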

The target in test [7] is T2, 5-hydroxytryptamine receptor 2A. Kind of test: Compound was tested in vitro for its binding affinity towards 5-hydroxytryptamine 2A receptor from rat frontal cortex using [3H]-ketanserin as radioligand. It is filed as tissue-based. The method, boiled down:
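Frontal cortex from male 200-250-g Sprague-Dawley rats, homogenized in 0.32 M sucrose, then washed. Pellet incubated 15 min at 37 °C to strip endogenous 5-HT. Assay buffer Tris-HCl pH 8.07 with 4 mM CaCl2 and 0.1% ascorbic acid. [3H]ketanserin competition run in triplicate, 30 min at 37 °C, with GF/C filtration. Nonspecific binding defined with methysergide. Ki = IC50/(1 + D/Kd), with Kd taken from saturation binding.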

T1 sequence (P18901 whole entry): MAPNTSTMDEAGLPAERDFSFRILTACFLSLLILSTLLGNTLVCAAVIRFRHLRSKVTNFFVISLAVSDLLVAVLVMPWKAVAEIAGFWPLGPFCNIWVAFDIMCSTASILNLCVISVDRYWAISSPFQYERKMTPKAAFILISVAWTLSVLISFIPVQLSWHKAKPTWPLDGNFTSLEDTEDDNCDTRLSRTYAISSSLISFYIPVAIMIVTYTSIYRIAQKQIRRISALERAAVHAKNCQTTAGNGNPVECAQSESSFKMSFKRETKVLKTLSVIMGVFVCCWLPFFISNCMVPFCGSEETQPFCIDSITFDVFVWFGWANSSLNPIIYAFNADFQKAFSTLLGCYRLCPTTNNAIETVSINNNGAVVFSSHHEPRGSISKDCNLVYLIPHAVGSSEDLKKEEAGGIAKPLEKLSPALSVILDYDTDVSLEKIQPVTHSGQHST
T2 sequence (P14842 whole entry): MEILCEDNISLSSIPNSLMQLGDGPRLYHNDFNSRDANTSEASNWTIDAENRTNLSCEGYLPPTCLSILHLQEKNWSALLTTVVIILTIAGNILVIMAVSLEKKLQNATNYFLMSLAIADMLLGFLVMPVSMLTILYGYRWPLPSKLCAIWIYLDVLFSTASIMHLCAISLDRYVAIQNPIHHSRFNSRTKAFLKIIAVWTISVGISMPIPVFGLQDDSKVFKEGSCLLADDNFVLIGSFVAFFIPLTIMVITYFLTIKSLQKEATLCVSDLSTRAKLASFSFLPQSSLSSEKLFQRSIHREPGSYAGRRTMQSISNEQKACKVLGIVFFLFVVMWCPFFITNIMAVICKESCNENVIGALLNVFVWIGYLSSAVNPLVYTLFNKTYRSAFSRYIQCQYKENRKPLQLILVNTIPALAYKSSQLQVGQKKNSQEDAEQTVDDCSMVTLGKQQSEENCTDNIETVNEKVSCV

Regarding `Cl.O=C1CC(CN2CCC(c3noc4cc(F)ccc34)CC2)Cc2sccc21` (stereo unspecified), the inhibitory constant (Ki) was 129 nM in test [1] and 4.68 nM in test [5]. Also, the values for the 50% effective dose (ED50) in test [2] and in test [3] were greater than 8 mg/kg and 1.46 mg/kg, respectively. The pA2 in test [4] came to 9.13.
`O=C(c1ccc(F)cc1)C1CCN(CCC2Cc3ccccc3C2=O)CC1` (stereo unspecified) returned a pA2 in test [4] of 8.12.
As to `O=C(CCCN1CCN(CCC2Cc3sccc3C2=O)CC1)c1ccc(F)cc1` (stereo unspecified), the values for the inhibition constant Ki in test [6] and in test [5] were 324 nM and 42.7 nM, respectively. In addition, the ED50 in test [2] is greater than 15 mg/kg; in test [3], 3.34 mg/kg. In test [4], this compound came in with a pA2 of 7.63.
For the compound `Cl.O=C(CCCN1CCN(CC2CC(=O)c3ccccc32)CC1)c1ccc(F)cc1` (stereo unspecified), the Ki in test [6] was 7080 nM; in test [5] it was 45.7 nM. The median effective dose (ED50) in test [2] and in test [3] was greater than 8 mg/kg throughout. For the same compound, the pA2 in test [4] was 7.2.
As for `O=C(CCCN1CCC(O)(c2ccc(Cl)cc2)CC1)c1ccc(F)cc1` [HALOPERIDOL], the ED50 in test [2] stood at 0.67 mg/kg; in test [3], 0.14 mg/kg.
Compound `O=C(c1ccc(F)cc1)C1CCN(CCC2CCCc3ccccc3C2=O)CC1` (stereo unspecified) returned a pA2 in test [4] of 6.75. Also, the Ki in test [5] is 13.2 nM.
`Cl.O=C(CCCN1CCN(CCC2CCc3sccc3C2=O)CC1)c1ccc(F)cc1` (stereo unspecified): the Ki in test [7] is 288 nM; in test [1], 3090 nM. Moreover, the median effective dose (ED50) in test [2] and in test [3] was greater than 15 mg/kg throughout. Also, the pA2 in test [4] worked out at 6.83.
The compound `O=C(CCCN1CCN(CC2CC(=O)c3ccccc3C2)CC1)c1ccc(F)cc1` (stereo unspecified) came in with a pA2 in test [4] of 7.27. For the same compound, the affinity in test [5] corresponds to a Ki of 17.8 nM.
As for `Cl.O=C1c2ccsc2CCC1CCN1CCC(c2noc3cc(F)ccc23)CC1` (stereo unspecified), the Ki is 2.75 nM in test [7] and 295 nM in test [1]. In addition, the figures for the 50% effective dose (ED50) in test [2] and in test [3] were greater than 2 mg/kg and 0.79 mg/kg, respectively. The pA2 in test [4] is listed as 9.87.
Consider `O=C1CC(CN2CCC(C(=O)c3ccc(F)cc3)CC2)Cc2ccccc21` (stereo unspecified), for which the pA2 in test [4] is 7.86.
For `CN1CCN(C2=Nc3cc(Cl)ccc3Nc3ccccc32)CC1` [CLOZAPINE], the median effective dose (ED50) in test [2] was greater than 50 mg/kg; in test [3], 2.21 mg/kg.
Take `COc1ccccc1N1CCN(CCC2CCc3ccccc3C2=O)CC1` (stereo unspecified): the Ki in test [6] is 1480 nM; in test [5], 40.7 nM. In test [4], the pA2 came out at 6.72.
On to `Cl.O=C(CCCN1CCN(CC2CC(=O)c3ccsc3C2)CC1)c1ccc(F)cc1` (stereo unspecified), for which the inhibition constant (Ki) in test [1] was 1350 nM; in test [5], 107 nM. For the same compound, the values for the ED50 in test [2] and in test [3] were greater than 2 mg/kg and greater than 8 mg/kg, respectively. In test [4], this compound came in with a pA2 of 7.79.
For `COc1ccccc1N1CCN(CC2CC(=O)c3ccsc3C2)CC1.Cl` (stereo unspecified) the same measures were greater than 10000 nM, 1510 nM, greater than 8 mg/kg, greater than 8 mg/kg and 5.9.
For `Cl.O=C1CC(CN2CCC(C(=O)c3ccc(F)cc3)CC2)Cc2sccc21` (stereo unspecified), in that order: 427 nM, 57.5 nM, greater than 16 mg/kg, 1.25 mg/kg and 7.82.
Compound `COc1ccccc1N1CCN(CC2CC(=O)c3ccccc3C2)CC1` (stereo unspecified) returned a pA2 in test [4] of 6.48. The affinity in test [5], expressed as Ki, was 513 nM.
With `Cc1nc2n(c(=O)c1CCN1CCC(c3noc4cc(F)ccc34)CC1)CCCC2` [RISPERIDONE], the ED50 in test [2] is greater than 2 mg/kg; in test [3] it was 0.09 mg/kg.
Regarding `COc1ccccc1N1CCN(CC2CC(=O)c3ccccc32)CC1.Cl` (stereo unspecified), the inhibition constant Ki is 3720 nM in test [6] and 891 nM in test [5]. The ED50 in test [2] and in test [3] was greater than 8 mg/kg throughout. This compound also returned a pA2 in test [4] of 6.21.
As to `COc1ccccc1N1CCN(CCC2CCc3sccc3C2=O)CC1.Cl` (stereo unspecified), the inhibitory constant (Ki) in test [1] was 5370 nM; in test [5] it was 145 nM. For the same compound, the ED50 in test [2] and in test [3] was greater than 8 mg/kg in each case. The pA2 in test [4] worked out at 6.95.
`Cl.O=C(c1ccc(F)cc1)C1CCN(CCC2CCc3sccc3C2=O)CC1` (stereo unspecified): the figures for the Ki in test [6] and in test [5] were 1380 nM and 1.45 nM, respectively. Further, the ED50 in test [2] is greater than 4 mg/kg; in test [3] it was 2.03 mg/kg. This compound returned a pA2 in test [4] of 9.02.
For `Cl.O=C1c2ccsc2CC1CCN1CCC(c2noc3cc(F)ccc23)CC1` (stereo unspecified), the inhibition constant Ki in test [6] is 126 nM; in test [5], 1.74 nM. Moreover, the median effective dose (ED50) in test [2] is greater than 20 mg/kg; in test [3] it was 0.47 mg/kg.
In the case of `Cl.O=C1c2sccc2CCC1CCN1CCC(c2noc3cc(F)ccc23)CC1` (stereo unspecified), the figures for the Ki in test [1] and in test [5] were 135 nM and 6.76 nM, respectively. The ED50 in test [2] is greater than 2 mg/kg; in test [3], 0.5 mg/kg.
With `O=C(CCCN1CCN(CCC2CCc3ccccc3C2=O)CC1)c1ccc(F)cc1` (stereo unspecified), the values for the Ki in test [1] and in test [5] were 1350 nM and 72.4 nM, respectively. This compound also registered a pA2 in test [4] of 7.35.
For `Cl.O=C(c1ccc(F)cc1)C1CCN(CCC2CCc3ccsc3C2=O)CC1` (stereo unspecified), the inhibitory constant (Ki) in test [1] is 562 nM; in test [5], 11.2 nM. Also, the results for the median effective dose (ED50) in test [2] and in test [3] were greater than 4 mg/kg and 1.98 mg/kg, respectively.
In test [4], `O=C(c1ccc(F)cc1)C1CCN(CCC2CCc3ccccc3C2=O)CC1` (stereo unspecified) yielded a pA2 of 7.47.
As to `O=C(O)C(=O)O.O=C(c1ccc(F)cc1)C1CCN(CCC2Cc3sccc3C2=O)CC1` (stereo unspecified), the Ki in test [6] was 2510 nM; in test [5] it was 7.08 nM. In addition, the 50% effective dose (ED50) is greater than 16 mg/kg in test [2] and 65 mg/kg in test [3]. The compound also showed a pA2 in test [4] of 8.92.
For `Cl.O=C1CC(CN2CCC(C(=O)c3ccc(F)cc3)CC2)c2ccccc21` (stereo unspecified), in that order: 1550 nM, 26.3 nM, greater than 4 mg/kg, greater than 7 mg/kg and 8.13.
In the case of `O=C(CCCN1CCN(CCC2Cc3ccccc3C2=O)CC1)c1ccc(F)cc1` (stereo unspecified), the figures for the inhibition constant Ki in test [1] and in test [5] were 1320 nM and 123 nM, respectively. The compound further displayed a pA2 in test [4] of 7.3.
